Laboratory results from the M2OR odorant receptor database.

Key:
Details in all cases: stereoisomer not certain
OR6C76 (Homo sapiens) = OR6C76 (Homo sapiens) (UniProt A6NM76)
Outline: (§1)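 Each entry records the cell line, G-protein, co-transfected protein and tags used. Methods varied with the source, often transient luciferase assays in mammalian cell lines. A receptor–molecule pair is called responsive (active) if the original authors judged its signal statistically different from baseline and non-responsive (inactive) otherwise.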

OR6F1 (Homo sapiens) = OR6F1 (Homo sapiens) (UniProt Q8NGZ6)
Outline: as §1

OR6J1 (Homo sapiens) [1] = target: OR6J1 (Homo sapiens) (UniProt Q8NGC5)
Outline: as §1
Target sequence in this assay (Q8NGC5 whole entry S250P): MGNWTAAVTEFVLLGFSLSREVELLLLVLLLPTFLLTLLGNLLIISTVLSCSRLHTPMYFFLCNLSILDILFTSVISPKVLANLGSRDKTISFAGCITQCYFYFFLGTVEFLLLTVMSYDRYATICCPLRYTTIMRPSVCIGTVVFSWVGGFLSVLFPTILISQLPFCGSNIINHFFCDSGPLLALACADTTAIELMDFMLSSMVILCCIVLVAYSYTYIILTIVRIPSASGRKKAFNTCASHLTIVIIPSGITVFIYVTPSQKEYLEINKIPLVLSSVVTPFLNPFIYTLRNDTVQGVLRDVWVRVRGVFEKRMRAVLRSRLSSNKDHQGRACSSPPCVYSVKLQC

OR6K2 (Homo sapiens) = OR6K2 (Homo sapiens) (UniProt Q8NGY2)
Outline: as §1

OR6K3 (Homo sapiens) = OR6K3 (Homo sapiens) (UniProt Q8NGY3)
Outline: as §1

OR6K6 (Homo sapiens) = OR6K6 (Homo sapiens) (UniProt Q8NGW6)
Outline: as §1

OR6M1 (Homo sapiens) = OR6M1 (Homo sapiens) (UniProt Q8NGM8)
Outline: as §1

OR6J1 (Homo sapiens) [2] = target: OR6J1 (Homo sapiens) (UniProt Q8NGC5); remark: listed apart in the source
Outline: as §1
Target sequence in this assay (Q8NGC5 whole entry): as the sequence (Q8NGC5 whole entry S250P) above, with P250S counted along it

OR6K3 = test system: OR6K3
Outline: as §1

OR6M1 R224C = test system: OR6M1 R224C
Outline: as §1

Measured: odorant receptor agonist call

Sequence of OR6F1 (Homo sapiens) (Q8NGZ6 whole entry): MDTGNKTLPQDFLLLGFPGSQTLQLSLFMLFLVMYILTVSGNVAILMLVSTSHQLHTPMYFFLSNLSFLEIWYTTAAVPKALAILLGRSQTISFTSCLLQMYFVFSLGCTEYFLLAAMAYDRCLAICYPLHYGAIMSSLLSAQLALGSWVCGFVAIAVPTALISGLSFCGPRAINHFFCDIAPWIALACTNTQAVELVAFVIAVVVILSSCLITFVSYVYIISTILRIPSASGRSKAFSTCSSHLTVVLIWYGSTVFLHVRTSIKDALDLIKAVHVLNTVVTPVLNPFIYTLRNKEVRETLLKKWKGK
Sequence of OR6M1 (Homo sapiens) (Q8NGM8 whole entry): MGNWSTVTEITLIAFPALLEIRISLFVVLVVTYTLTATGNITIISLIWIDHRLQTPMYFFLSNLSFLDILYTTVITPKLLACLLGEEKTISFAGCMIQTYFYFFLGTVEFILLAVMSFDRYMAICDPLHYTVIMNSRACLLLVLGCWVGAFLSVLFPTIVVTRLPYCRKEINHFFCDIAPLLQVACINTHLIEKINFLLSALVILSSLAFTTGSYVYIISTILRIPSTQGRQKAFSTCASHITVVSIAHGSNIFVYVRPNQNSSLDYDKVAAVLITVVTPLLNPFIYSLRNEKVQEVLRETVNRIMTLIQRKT
Sequence of OR6C76 (Homo sapiens) (A6NM76 whole entry): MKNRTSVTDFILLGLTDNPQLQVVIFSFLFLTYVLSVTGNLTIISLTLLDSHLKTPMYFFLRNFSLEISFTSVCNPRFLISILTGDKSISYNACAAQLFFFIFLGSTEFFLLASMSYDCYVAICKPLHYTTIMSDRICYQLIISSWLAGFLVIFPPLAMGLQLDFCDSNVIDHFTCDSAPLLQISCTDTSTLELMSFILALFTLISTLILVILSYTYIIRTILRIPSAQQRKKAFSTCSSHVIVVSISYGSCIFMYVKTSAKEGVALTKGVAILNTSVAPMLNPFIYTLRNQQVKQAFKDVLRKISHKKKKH
Sequence of OR6K6 (Homo sapiens) (Q8NGW6 whole entry): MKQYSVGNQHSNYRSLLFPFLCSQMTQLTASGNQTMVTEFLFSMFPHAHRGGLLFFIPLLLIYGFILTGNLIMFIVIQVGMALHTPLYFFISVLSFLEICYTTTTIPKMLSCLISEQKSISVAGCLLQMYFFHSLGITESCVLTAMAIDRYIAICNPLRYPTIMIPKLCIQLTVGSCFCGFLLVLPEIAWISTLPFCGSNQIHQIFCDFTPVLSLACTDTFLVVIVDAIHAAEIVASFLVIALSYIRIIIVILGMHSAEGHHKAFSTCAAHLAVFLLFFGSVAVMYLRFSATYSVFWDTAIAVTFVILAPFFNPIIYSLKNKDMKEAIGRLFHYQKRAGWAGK
Sequence of OR6K2 (Homo sapiens) (Q8NGY2 whole entry): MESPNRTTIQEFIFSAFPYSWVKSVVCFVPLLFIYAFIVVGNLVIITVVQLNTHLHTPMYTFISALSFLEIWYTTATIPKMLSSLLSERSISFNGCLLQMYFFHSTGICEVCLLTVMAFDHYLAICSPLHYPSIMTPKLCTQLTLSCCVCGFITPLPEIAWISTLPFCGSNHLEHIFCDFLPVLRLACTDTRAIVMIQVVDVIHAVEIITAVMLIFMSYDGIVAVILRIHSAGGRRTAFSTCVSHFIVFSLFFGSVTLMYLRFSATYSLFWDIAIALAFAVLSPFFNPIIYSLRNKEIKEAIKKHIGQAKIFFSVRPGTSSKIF
Sequence of OR6K3 (Homo sapiens) (Q8NGY3 whole entry): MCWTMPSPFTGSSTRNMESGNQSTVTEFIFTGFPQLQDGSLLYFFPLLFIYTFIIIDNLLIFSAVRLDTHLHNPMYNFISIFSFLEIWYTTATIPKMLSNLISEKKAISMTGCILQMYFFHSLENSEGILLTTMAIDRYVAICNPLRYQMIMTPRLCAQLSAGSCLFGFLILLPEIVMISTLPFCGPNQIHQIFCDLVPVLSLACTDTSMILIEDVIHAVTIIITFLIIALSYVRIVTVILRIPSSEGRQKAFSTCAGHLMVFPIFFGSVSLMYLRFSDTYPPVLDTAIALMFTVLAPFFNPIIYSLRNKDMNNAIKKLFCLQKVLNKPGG
Sequence of OR6K3 (as listed by the source): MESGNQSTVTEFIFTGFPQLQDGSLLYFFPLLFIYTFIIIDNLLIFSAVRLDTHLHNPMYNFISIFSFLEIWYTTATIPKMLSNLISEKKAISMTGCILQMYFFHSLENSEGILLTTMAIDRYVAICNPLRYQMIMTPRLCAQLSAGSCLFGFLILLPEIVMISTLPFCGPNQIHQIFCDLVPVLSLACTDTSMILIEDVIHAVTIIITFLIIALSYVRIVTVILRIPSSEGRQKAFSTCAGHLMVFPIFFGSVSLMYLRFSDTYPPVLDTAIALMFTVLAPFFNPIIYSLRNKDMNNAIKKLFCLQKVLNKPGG
Sequence of OR6M1 R224C (as listed by the source, stated change not applied): as the sequence (Q8NGM8 whole entry) above, with R224C counted along it

Cc1c([N+](=O)[O-])c(C)c([N+](=O)[O-])c(C(C)(C)C)c1[N+](=O)[O-]
not listed: OR6J1 (Homo sapiens) [2] | OR6K3 | OR6M1 R224C
inactive: all other assays above

C=CCOC(=O)Cc1ccccc1
not listed: OR6J1 (Homo sapiens) [1] | OR6K3 (Homo sapiens)
inactive: all other assays above
